Measured values taken from ChEMBL document CHEMBL2417369, “Synthesis and evaluation of heteroaryl substituted diazaspirocycles as scaffolds to probe the ATP-binding site of protein kinases” (Bioorg Med Chem, 2013).

How the values were obtained:
[1] = molecular target: T1, Serine/threonine-protein kinase Sgk3 (Homo sapiens) (UniProt Q96BR1); assay: Inhibition of SGK3 (unknown origin) at 30 uM by microfluidic mobility shift assay relative to control
T1 sequence (whole entry): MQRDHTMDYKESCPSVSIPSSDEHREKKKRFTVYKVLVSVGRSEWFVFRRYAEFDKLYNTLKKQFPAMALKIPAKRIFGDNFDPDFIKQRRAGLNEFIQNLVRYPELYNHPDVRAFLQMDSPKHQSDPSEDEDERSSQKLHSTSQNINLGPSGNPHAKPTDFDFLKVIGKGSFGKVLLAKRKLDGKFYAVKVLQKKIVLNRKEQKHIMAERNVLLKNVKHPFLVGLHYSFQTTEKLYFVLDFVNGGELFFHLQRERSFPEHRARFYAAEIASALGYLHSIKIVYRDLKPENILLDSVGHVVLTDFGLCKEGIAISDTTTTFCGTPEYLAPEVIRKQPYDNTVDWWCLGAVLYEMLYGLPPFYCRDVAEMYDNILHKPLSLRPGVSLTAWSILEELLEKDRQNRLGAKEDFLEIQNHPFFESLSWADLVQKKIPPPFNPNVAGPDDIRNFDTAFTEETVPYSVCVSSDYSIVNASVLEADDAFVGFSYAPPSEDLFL
How it was run: (§1)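 Single-point screen against a 24-kinase panel in a commercial microfluidic assay format. Compounds were tested at 30 µM, with ATP at approximately the Km,[ATP] of each enzyme. H-89 was included on each assay plate as an internal control.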

[2] = molecular target: T2, Testis-specific serine/threonine-protein kinase 1 (Homo sapiens) (UniProt Q9BXA7); assay: Inhibition of TSSK1 (unknown origin) at 30 uM by microfluidic mobility shift assay relative to control; how it was run: as §1
T2 sequence (whole entry): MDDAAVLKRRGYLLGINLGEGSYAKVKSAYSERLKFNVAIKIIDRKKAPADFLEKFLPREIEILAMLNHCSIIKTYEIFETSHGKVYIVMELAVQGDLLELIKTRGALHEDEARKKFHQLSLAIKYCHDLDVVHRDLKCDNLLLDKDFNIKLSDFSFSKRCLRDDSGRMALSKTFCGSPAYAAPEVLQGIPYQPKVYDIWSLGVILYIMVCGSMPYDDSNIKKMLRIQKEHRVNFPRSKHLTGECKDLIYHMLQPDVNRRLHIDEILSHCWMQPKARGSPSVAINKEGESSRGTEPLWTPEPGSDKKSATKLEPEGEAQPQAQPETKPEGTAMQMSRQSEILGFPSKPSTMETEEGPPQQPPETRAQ

[3] = molecular target: T3, Serine/threonine-protein kinase Nek2 (Homo sapiens) (UniProt P51955); assay: Inhibition of NEK2 (unknown origin) at 30 uM by microfluidic mobility shift assay relative to control
T3 sequence (whole entry): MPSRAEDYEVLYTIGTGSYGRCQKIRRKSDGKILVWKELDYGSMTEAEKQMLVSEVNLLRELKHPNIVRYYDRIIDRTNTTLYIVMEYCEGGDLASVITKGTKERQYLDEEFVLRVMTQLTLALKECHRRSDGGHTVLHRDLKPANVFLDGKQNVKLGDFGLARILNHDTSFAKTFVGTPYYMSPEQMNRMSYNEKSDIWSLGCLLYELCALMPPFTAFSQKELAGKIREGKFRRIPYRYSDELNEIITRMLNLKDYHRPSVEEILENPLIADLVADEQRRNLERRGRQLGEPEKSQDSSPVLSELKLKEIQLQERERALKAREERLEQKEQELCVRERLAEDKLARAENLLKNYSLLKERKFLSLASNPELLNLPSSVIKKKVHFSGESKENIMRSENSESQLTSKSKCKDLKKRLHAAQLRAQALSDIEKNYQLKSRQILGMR
How it was run: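 Single-point screen at 30 µM test compound across a 24-kinase panel in a microfluidic assay format. ATP was set near each enzyme's Km,[ATP]. […] The pan-AGC inhibitor H-89 served as an internal control on every assay plate.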

[4] = molecular target: T4, Serine/threonine-protein kinase Chk1 (Homo sapiens, UniProt O14757); assay: Inhibition of CHK1 (unknown origin) by Z'-Lyte assay
T4 sequence (O14757 whole entry): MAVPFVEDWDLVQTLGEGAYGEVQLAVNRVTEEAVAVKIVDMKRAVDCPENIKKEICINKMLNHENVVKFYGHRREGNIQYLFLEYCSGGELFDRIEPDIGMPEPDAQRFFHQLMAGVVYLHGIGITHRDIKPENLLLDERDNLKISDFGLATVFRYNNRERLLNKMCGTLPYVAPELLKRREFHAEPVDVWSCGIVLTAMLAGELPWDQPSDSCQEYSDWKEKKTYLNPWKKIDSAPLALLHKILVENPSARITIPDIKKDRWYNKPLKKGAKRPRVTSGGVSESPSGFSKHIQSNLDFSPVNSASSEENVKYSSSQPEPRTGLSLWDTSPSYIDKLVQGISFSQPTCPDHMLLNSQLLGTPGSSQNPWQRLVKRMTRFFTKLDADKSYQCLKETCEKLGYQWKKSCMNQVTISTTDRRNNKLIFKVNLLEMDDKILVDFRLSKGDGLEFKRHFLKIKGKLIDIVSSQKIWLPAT
How it was run: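 CHK1 IC50 was obtained by titration in the Z'-Lyte assay format, run as an outsourced screening service.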

Compound	inhibition [1]	inhibition [2]	inhibition [3]	IC50 [4]
O=S(=O)(c1cccc2cnccc12)N1CCCC2(CCCNC2)C1 (configuration not stated)	–	–	–	12.8 µM
c1nc(N2CCC3(CCCCN3)CC2)c2nc[nH]c2n1	–	–	–	18 µM
c1nc(N2CCC3(CCCNC3)CC2)c2nc[nH]c2n1	–	–	–	1.8 µM

Second part, led by results:

inhibition [1]	inhibition [2]	inhibition [3]	Compound	IC50 [4]
94%	97%	11%	c1ccc(CC2CCNC3(CCN(c4ncnc5[nH]cnc45)CC3)C2)cc1 (racemic)	–
95%	99%	14%	c1ccc(C2CCNC3(CCN(c4ncnc5[nH]cnc45)CC3)C2)cc1 (racemic)	–
27%	65%	7%	c1ccc(CC2CCC3(CCN(c4ncnc5[nH]cnc45)CC3)NC2)cc1 (racemic)	–
